Experimental data taken from ChEMBL document CHEMBL3297658, “Potent fluorinated agelastatin analogues for chronic lymphocytic leukemia: design, synthesis, and pharmacokinetic studies” (J Med Chem, 2014).
Values after ≈ are worked out from the molar mass of the structure shown. Values belong to the compound of their own block, whether it stands above or below them.

Tests used:
Liver [1] = experiment: Metabolic stability in mouse liver microsomes at 100 uM measured after 1 hr by LC/MS analysis in presence of 1 mM NADPH; type: ADME
Outline: (§1)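 Microsomes (final protein 5 mg/mL, mouse or human) in 0.1 M sodium phosphate pH 7.4 with compound at 100 μM final (DMSO <1%). Preincubated 5 min at 37 °C, started with NADPH (1 mM final), run 60 min at 37 °C with agitation. Stopped with MeOH and centrifuged; supernatant analysed by LCMS. Controls: zero time, no NADPH, heat-inactivated microsomes, and 7-ethoxycoumarin as CYP substrate.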

[2] = Antitumor activity against CLL3 cells isolated from CLL patient assessed as cell viability after 48 hrs by FACS analysis; type: functional, cell-based; conditions: Homo sapiens
Outline: (§2)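 Primary CLL patient cells or JVM-2 line cultured 48 h (37 °C, 5% CO2) in RPMI + 10% FBS with graded compound. Stained 30 min at 37 °C with 40 nM DiOC6 and 10 μg/mL PI, then flow cytometry (525 nm DiOC6, 600 nm PI). Viability = % DiOC6+/PI− relative to untreated or vehicle control. EC50 and SE fitted from dose–response curves.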

[3] = Drug recovery in BALB/c mouse plasma at 50 uM after 24 hrs by LC-MS method; type: ADME, cell-free; conditions: read-out: Drug recovery
Outline: (§3)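 Compound added to pooled female BALB/c mouse plasma or serum, or to human AB serum, at 50 μM final (1% DMSO) and incubated at 37 °C with gentle agitation. Aliquots taken at 0, 0.5, 1, 2, 8, 18 and 24 h, proteins precipitated with CH3CN, spun at 3000g for 10 min, supernatant analysed by LCMS. Run in triplicate.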

Serum [4] = experiment: Protein binding in human AB serum at 50 uM after 1 to 24 hrs by LC-MS method; type: ADME; outline: as §3
[5] = Tmax in BALB/c mouse plasma at 5 mg/kg, ip administered as single dose by LC/MS analysis; type: ADME, organism-based; set-up: dose 5 mg/kg, route intraperitoneal
Outline: (§4)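 Female BALB/c mice dosed at 6 weeks of age with a single intraperitoneal dose of 2.5 or 5.0 mg/kg, n = 4. Tail-vein blood taken at set times and stored at -80 °C. Samples precipitated with CH3CN, spun at 3000g for 10 min, concentrated, reconstituted in 1:1 CH3CN/H2O and quantified by LCMS. PK parameters derived from the concentration–time curves.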

[6] = AUC in BALB/c mouse plasma at 2.5 mg/kg, ip administered as single dose by LC/MS analysis; type: ADME, organism-based; set-up: dose 2.5 mg/kg, route intraperitoneal; outline: as §4
[7] = Antitumor activity against CLL2 cells isolated from CLL patient assessed as cell viability after 48 hrs by FACS analysis; type: functional, cell-based, Homo sapiens; outline: as §2
Liver [8] = experiment: Metabolic stability in human liver S9 fraction containing glucuronidase; type: ADME, subcellular
[9] = Antitumor activity against CLL4 cells isolated from CLL patient assessed as cell viability after 48 hrs by FACS analysis; type: functional, cell-based; conditions: Homo sapiens; outline: as §2
[10] = Tmax in BALB/c mouse plasma at 2.5 mg/kg, ip administered as single dose by LC/MS analysis; type: ADME, organism-based; set-up: dose 2.5 mg/kg, route intraperitoneal; outline: as §4
Plasma = experiment: Protein binding in BALB/c mouse plasma at 50 uM after 1 to 24 hrs by LC-MS method; type: ADME, cell-free; outline: as §3
[11] = AUC in BALB/c mouse plasma at 5 mg/kg, ip administered as single dose by LC/MS analysis; type: ADME, organism-based; set-up: dose 5 mg/kg, route intraperitoneal; outline: as §4
[12] = Antitumor activity against human JVM2 cells assessed as cell viability after 48 hrs by FACS analysis; type: functional, cell-based; conditions: JVM-2, 48 h; outline: as §2
[13] = Drug recovery in BALB/c mouse serum at 50 uM after 24 hrs by LC-MS method; type: ADME, cell-free; conditions: read-out: Drug recovery; outline: as §3
[14] = Cmax in BALB/c mouse plasma at 2.5 mg/kg, iv administered as single dose by LC/MS analysis; type: ADME, organism-based; set-up: dose 2.5 mg/kg, route intravenous
Outline: (§5)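 Female BALB/c mice given a single 2.5 mg/kg dose intravenously (IP arm run in parallel). Plasma concentration–time course followed by LCMS. AUC, Cmax, Tmax and t1/2 calculated from the curves.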

[15] = Half life in BALB/c mouse plasma at 5 mg/kg, ip administered as single dose by LC/MS analysis; type: ADME, organism-based; set-up: dose 5 mg/kg, route intraperitoneal; outline: as §4
[16] = Half life in BALB/c mouse plasma at 2.5 mg/kg, iv administered as single dose by LC/MS analysis; type: ADME, organism-based; set-up: dose 2.5 mg/kg, route intravenous; outline: as §5
[17] = Cmax in BALB/c mouse plasma at 5 mg/kg, ip administered as single dose by LC/MS analysis; type: ADME, organism-based; set-up: dose 5 mg/kg, route intraperitoneal; outline: as §4
Serum [18] = experiment: Protein binding in BALB/c mouse serum at 50 uM after 1 to 24 hrs by LC-MS method; type: ADME; outline: as §3
[19] = Tmax in BALB/c mouse plasma at 2.5 mg/kg, iv administered as single dose by LC/MS analysis; type: ADME, organism-based; set-up: dose 2.5 mg/kg, route intravenous; outline: as §5
Mus musculus = experiment: (§6) Half life in BALB/c mouse plasma at 2.5 mg/kg, ip administered as single dose by LC/MS analysis; type: ADME, organism-based; set-up: dose 2.5 mg/kg, route intraperitoneal; conditions: in vivo; outline: as §4
[20] = Drug recovery in human AB serum at 50 uM after 24 hrs by LC-MS method; type: ADME, cell-free; conditions: read-out: Drug recovery; outline: as §3
Liver [21] = experiment: Metabolic stability in mouse liver microsomes containing glucuronidase; type: ADME
[22] = Antitumor activity against CLL5 cells isolated from CLL patient assessed as cell viability after 48 hrs by FACS analysis; type: functional, cell-based; conditions: Homo sapiens; outline: as §2
[23] = Cytotoxicity against human CLL cells; type: functional, cell-based
Outline: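 Primary patient CLL cells cultured 48 h (37 °C, 5% CO2) in RPMI with 10% FBS and test compound. Viability taken as the DiOC6+/PI− fraction relative to untreated or vehicle control. EC50 with SE from dose–response curves.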

[24] = Antitumor activity against CLL6 cells isolated from CLL patient assessed as cell viability after 48 hrs by FACS analysis; type: functional, cell-based; conditions: Homo sapiens, CLL6, 48 h; outline: as §2
KB = experiment: Cytotoxicity against human KB cells; type: functional, cell-based
Liver microsome = experiment: Metabolic stability in human liver microsomes at 100 uM measured after 1 hr by LC/MS analysis in presence of 1 mM NADPH; type: ADME; outline: as §1
[25] = Antitumor activity against CLL1 cells isolated from CLL patient assessed as cell viability after 48 hrs by FACS analysis; type: functional, cell-based; conditions: Homo sapiens; outline: as §2
[26] = AUC in BALB/c mouse plasma at 2.5 mg/kg, iv administered as single dose by LC/MS analysis; type: ADME, organism-based; set-up: dose 2.5 mg/kg, route intravenous; outline: as §5
[27] = Cmax in BALB/c mouse plasma at 2.5 mg/kg, ip administered as single dose by LC/MS analysis; type: ADME, organism-based; set-up: dose 2.5 mg/kg, route intraperitoneal; outline: as §4
HeLa = experiment: Antitumor activity against human HeLa cells assessed as cell viability by MTT assay; type: functional, cell-based
Outline: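 Adherent HeLa cells exposed to compound, then medium replaced with 0.5 mg/mL MTT in phenol-red-free RPMI and incubated overnight at 37 °C. Lysed with 15% SDS/0.015 M HCl and OD read at 570 nm once formazan dissolved. EC50 and SE derived from dose–response curves.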

[28] = Solubility of compound in water at 25 degC; type: physicochemical; conditions: buffer
[29] = as §6; type: ADME, organism-based; set-up: dose 2.5 mg/kg, route intraperitoneal; conditions: BALB/c, plasma; outline: as §4
[30] = Lipophilicity, log P of compound at 25 degC; type: physicochemical; conditions: octanol/water

- Stability (Liver [1]): Stable
- solubility [28]: 0.3 mg/mL (≈ 908 µM)
- remaining at 24 h, 50 µM [3]: 65%
- PB (Serum [4]): Not Active
- Tmax [5]: 30 min
- AUC [6]: 12.9 µM·h
- Tmax [10]: 15 min
- PPB (Plasma): Not Active
- AUC [11]: 6.51 µM·h
- remaining at 24 h, 50 µM [13]: 65%
- half-life [15]: 45 min
- Cmax [17]: 3250 nM
- PB (Serum [18]): Not Active
- half-life [29]: 72 min
- remaining at 24 h, 50 µM [20]: 65%
- logP [30]: 0.78
- Stability (Liver microsome): Stable
- Cmax [27]: 4180 nM
- EC50 (HeLa): 0.15 µM
SMILES: CN1C(=O)N[C@H]2[C@@H]3NC(=O)c4ccc(C(F)(F)F)n4[C@@H]3C[C@]21O
- EC50 [2]: 3.04 µM
- EC50 ([7]; Homo sapiens, CLL2, 48 h): 0.064 µM
- EC50 [9]: 330 nM
- EC50 [12]: 0.66 µM
- EC50 [22]: 28.4 µM
- EC50 [24]: 650 nM
- EC50 [25]: 0.43 µM

- Stability (Liver [1]): Unstable
- Stability (Liver microsome): Unstable
SMILES: CCOc1ccc2ccc(=O)oc2c1 [ETHOXYCOUMARIN]

- EC50 (HeLa): 262 µM
SMILES: CN1C(=O)N[C@H]2[C@@H]3NC(=O)c4cc(I)c(I)n4[C@@H]3C[C@]21O
- EC50 ([7]; Homo sapiens, CLL2, 48 h): 96 µM
- EC50 [12]: 49 µM
- EC50 [25]: 26.4 µM

- EC50 (HeLa): 1.18 µM
SMILES: CN1C(=O)N[C@H]2[C@@H]3NC(=O)c4ccc(I)n4[C@@H]3C[C@]21O
- EC50 [2]: 6.61 µM
- EC50 ([7]; Homo sapiens, CLL2, 48 h): 0.73 µM
- EC50 [9]: 3040 nM
- EC50 [12]: 2.62 µM
- EC50 [22]: 3.06 µM
- EC50 [24]: 12900 nM
- EC50 [25]: 5.96 µM

- EC50 (HeLa): 153 µM
SMILES: CN1C(=O)N[C@H]2[C@@H]3NC(=O)c4cc(C(F)(F)F)c(C(F)(F)F)n4[C@@H]3C[C@]21O
- EC50 ([7]; Homo sapiens, CLL2, 48 h): 19.2 µM
- EC50 [12]: 41 µM

- EC50 (HeLa): 7.63 µM
SMILES: CN1C(=O)N[C@@]2(O)[C@@H]3NC(=O)c4ccc(Br)n4[C@@H]3C[C@@]12O
- EC50 ([7]; Homo sapiens, CLL2, 48 h): 10 µM
- EC50 [12]: 4.07 µM
- EC50 [25]: 84.6 µM

The remaining lines, values behind:

SMILES: CN1C(=O)N[C@H]2[C@@H]3NC(=O)c4ccc(Br)n4[C@@H]3C[C@]21O (stereo in doubt; 1a) [AGELASTATIN A]
- Stability (Liver [1]): Stable
- EC50 [2]: 0.24 µM
- remaining at 24 h, 50 µM [3]: 65%
- PB (Serum [4]): Not Active
- Tmax [5]: 30 min
- AUC [6]: 2.95 µM·h
- EC50 ([7]; cll2): 0.16 µM
- Stability (Liver [8]): Stable
- EC50 [9]: 370 nM
- Tmax [10]: 30 min
- PPB (Plasma): Not Active
- AUC [11]: 4.29 µM·h
- EC50 [12]: 0.28 µM
- remaining at 24 h, 50 µM [13]: 65%
- Cmax [14]: 4.5 µM
- half-life [15]: 60 min
- half-life [16]: 4 min
- Cmax [17]: 2300 nM
- PB (Serum [18]): Not Active
- Tmax [19]: 2 min
- t1/2 (Mus musculus): 1 h
- remaining at 24 h, 50 µM [20]: 65%
- Stability (Liver [21]): Stable
- EC50 [22]: 0.29 µM
- IC50 [23]: 60 nM
- EC50 [24]: 1150 nM
- IC50 (KB): 0.5 µg/mL (≈ 1.47 µM)
- Stability (Liver microsome): Stable
- EC50 [25]: 0.31 µM
- AUC [26]: 1.74 µM·h
- Cmax [27]: 1280 nM
- EC50 (HeLa): 0.11 µM

SMILES: CN1C(=O)N[C@H]2[C@@H]3NC(=O)c4cc(Br)cn4[C@@H]3C[C@]21O
- EC50 ([7]; Homo sapiens, CLL2, 48 h): 9.22 µM
- EC50 [12]: 71.5 µM
- EC50 [25]: 19.4 µM

SMILES: CN1C(=O)N[C@H]2[C@@H]3NC(=O)c4ccc(Br)n4[C@@H]3C[C@]21O (stereo in doubt; 3) [AGELASTATIN A]
- EC50 ([7]; cll2): > 1 µM

SMILES: CN1C(=O)N[C@H]2[C@@H]3NC(=O)c4cc(Br)c(Br)n4[C@@H]3C[C@]21O
- EC50 ([7]; Homo sapiens, CLL2, 48 h): 4.46 µM
- EC50 [12]: 3.53 µM
- EC50 [25]: 26.3 µM

SMILES: O=C1N[C@H]2[C@@H]3NC(=O)c4ccc(Br)n4[C@@H]3C[C@@]2(O)N1 [AGELASTATIN D]
- EC50 ([7]; Homo sapiens, CLL2, 48 h): 29 µM
- EC50 [12]: 13.2 µM
- EC50 [25]: 91.1 µM
